Values after ≈ are worked out from the molar mass of the structure shown. Active and inactive are the calls of the source. The rule behind the calls is not given here.
Experiments:
Staphylococcus aureus [1] = assay: Antibacterial activity against Staphylococcus aureus after 16 hrs by serial dilution method; format: functional
Summary of the method: (§1)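 Broth tube serial dilution MIC. Test compounds were stocked at 1 mg/mL in DMF and twofold diluted in trypticase soya broth across six tubes. Each organism was grown 6 h at 37 °C, adjusted to […] (10⁸ cfu/mL) and diluted to 10⁵ cfu/mL; 1 mL was added per tube. Tubes were incubated 16 h at 37 °C. MIC was read as the concentration giving no visible growth. Inoculum and broth controls were included.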

Pseudomonas aeruginosa [2] = assay: Antibacterial activity against Pseudomonas aeruginosa after 16 hrs by serial dilution method; format: functional; summary of the method: as §1
Bacillus subtilis [3] = assay: Antibacterial activity against Bacillus subtilis after 16 hrs by serial dilution method; format: functional; summary of the method: as §1
Escherichia coli [4] = assay: Antibacterial activity against Escherichia coli after 16 hrs by serial dilution method; format: functional; summary of the method: as §1
Bacillus subtilis [5] = assay: Antibacterial activity against Bacillus subtilis at 1.6125 to 50 ug/ml after 16 hrs by serial dilution method; format: functional, organism-based; summary of the method: as §1
Staphylococcus aureus [6] = assay: Antibacterial activity against Staphylococcus aureus at 1.6125 to 50 ug/ml after 16 hrs by serial dilution method; format: functional, organism-based; summary of the method: as §1
Pseudomonas aeruginosa [7] = assay: Antibacterial activity against Pseudomonas aeruginosa at 1.6125 to 50 ug/ml after 16 hrs by serial dilution method; format: functional, organism-based; summary of the method: as §1
Escherichia coli [8] = assay: Antibacterial activity against Escherichia coli at 1.6125 to 50 ug/ml after 16 hrs by serial dilution method; format: functional, organism-based; summary of the method: as §1

For `Clc1ccc(-c2csc(N/N=C/c3c[nH]nc3-c3cc(Cl)sc3Cl)n2)c(Cl)c1`, the MIC (Staphylococcus aureus [1]) was 3.12 µg/mL (≈ 6.39 µM), the MIC (Pseudomonas aeruginosa [2]) was 1.61 µg/mL (≈ 3.3 µM) and the MIC (Bacillus subtilis [3]) was 1.61 µg/mL (≈ 3.3 µM). For the same molecule, the MIC (Escherichia coli [4]) was 1.61 µg/mL (≈ 3.3 µM).

In the case of `CO/N=C(\C(=O)N[C@@H]1C(=O)N2C(C(=O)O)=C(CSc3nc(=O)c(O)nn3C)CS[C@H]12)c1csc(N)n1` [CEFTRIAXONE], the MIC (Staphylococcus aureus [1]) is reported as 3.12 µg/mL (≈ 5.63 µM), the MIC (Pseudomonas aeruginosa [2]) is reported as 1.61 µg/mL (≈ 2.91 µM) and the MIC (Bacillus subtilis [3]) is reported as 1.61 µg/mL (≈ 2.91 µM). The MIC (Escherichia coli [4]) was 1.61 µg/mL (≈ 2.91 µM).

For `O=c1oc2ccc(Br)cc2cc1-c1csc(N/N=C/c2c[nH]nc2-c2ccc(-c3ccccc3)cc2)n1`, the Activity (Bacillus subtilis [5]) was “inactive”, the Activity (Staphylococcus aureus [6]) was “inactive” and the Activity (Pseudomonas aeruginosa [7]) was “inactive”. For the same molecule, the Activity (Escherichia coli [8]) was “inactive”.

With `CSc1ccc(-c2n[nH]cc2/C=N/Nc2nc(-c3ccc(Cl)cc3Cl)cs2)cc1` the MIC (Pseudomonas aeruginosa [2]) was 50 µg/mL (≈ 109 µM), the Activity (Staphylococcus aureus [6]) was “inactive” and the MIC (Bacillus subtilis [3]) was 50 µg/mL (≈ 109 µM). The MIC (Escherichia coli [4]) was 50 µg/mL (≈ 109 µM).

With `Clc1ccc(-c2csc(N/N=C/c3c[nH]nc3-c3ccc(-c4ccccc4)cc3)n2)c(Cl)c1` the Activity (Bacillus subtilis [5]) was “inactive”, the Activity (Staphylococcus aureus [6]) was “inactive” and the Activity (Pseudomonas aeruginosa [7]) was “inactive”. For the same molecule, the Activity (Escherichia coli [8]) was “inactive”.

`Clc1ccc(-c2csc(N/N=C/c3c[nH]nc3-c3ccc(Cl)cc3Cl)n2)c(Cl)c1` was tested, and the MIC (Staphylococcus aureus [1]) was 3.12 µg/mL (≈ 6.47 µM), the Activity (Bacillus subtilis [5]) was “inactive” and the Activity (Pseudomonas aeruginosa [7]) was “inactive”. It also gave an MIC (Escherichia coli [4]) of 50 µg/mL (≈ 103 µM).

`O=c1oc2ccccc2cc1-c1csc(N/N=C/c2c[nH]nc2-c2ccc(-c3ccccc3)cc2)n1` was tested, and the Activity (Bacillus subtilis [5]) was “inactive”, the Activity (Staphylococcus aureus [6]) was “inactive” and the Activity (Pseudomonas aeruginosa [7]) was “inactive”. The Activity (Escherichia coli [8]) was “inactive”.

For `CSc1ccc(-c2n[nH]cc2/C=N/Nc2nc(-c3cc4cc(Br)ccc4oc3=O)cs2)cc1`, the Activity (Bacillus subtilis [5]) was “inactive”, the Activity (Staphylococcus aureus [6]) was “inactive” and the Activity (Pseudomonas aeruginosa [7]) was “inactive”. For the same molecule, the Activity (Escherichia coli [8]) was “inactive”.

Molecule `O=c1oc2ccc(Br)cc2cc1-c1csc(N/N=C/c2c[nH]nc2-c2cc(Cl)sc2Cl)n1` has an MIC (Staphylococcus aureus [1]) of 1.61 µg/mL (≈ 2.84 µM), an MIC (Pseudomonas aeruginosa [2]) of 1.61 µg/mL (≈ 2.84 µM) and an MIC (Bacillus subtilis [3]) of 1.61 µg/mL (≈ 2.84 µM). It also gave an MIC (Escherichia coli [4]) of 1.61 µg/mL (≈ 2.84 µM).

`O=c1oc2ccc(Br)cc2cc1-c1csc(N/N=C/c2c[nH]nc2-c2ccc(Cl)cc2Cl)n1` showed an MIC (Staphylococcus aureus [1]) of 3.12 µg/mL (≈ 5.57 µM), an MIC (Pseudomonas aeruginosa [2]) of 1.61 µg/mL (≈ 2.87 µM) and an MIC (Bacillus subtilis [3]) of 3.12 µg/mL (≈ 5.57 µM). The MIC (Escherichia coli [4]) was 1.61 µg/mL (≈ 2.87 µM).

`O=c1oc2ccccc2cc1-c1csc(N/N=C/c2c[nH]nc2-c2cc(Cl)sc2Cl)n1` showed an MIC (Staphylococcus aureus [1]) of 1.61 µg/mL (≈ 3.3 µM), an MIC (Pseudomonas aeruginosa [2]) of 1.61 µg/mL (≈ 3.3 µM) and an MIC (Bacillus subtilis [3]) of 1.61 µg/mL (≈ 3.3 µM). It also gave an MIC (Escherichia coli [4]) of 3.12 µg/mL (≈ 6.4 µM).

With `CSc1ccc(-c2n[nH]cc2/C=N/Nc2nc(-c3cc4ccccc4oc3=O)cs2)cc1` the Activity (Bacillus subtilis [5]) was “inactive”, the Activity (Staphylococcus aureus [6]) was “inactive” and the Activity (Pseudomonas aeruginosa [7]) was “inactive”. The Activity (Escherichia coli [8]) was “inactive”.

`O=c1oc2ccccc2cc1-c1csc(N/N=C/c2c[nH]nc2-c2ccc(Cl)cc2Cl)n1` was tested, and the MIC (Staphylococcus aureus [1]) was 3.12 µg/mL (≈ 6.48 µM), the MIC (Pseudomonas aeruginosa [2]) was 1.61 µg/mL (≈ 3.34 µM) and the MIC (Bacillus subtilis [3]) was 1.61 µg/mL (≈ 3.34 µM). It also gave an MIC (Escherichia coli [4]) of 1.61 µg/mL (≈ 3.34 µM).

— ChEMBL document CHEMBL1287641, “Synthesis, characterization and anti-microbial studies of some novel 2,4-disubstituted thiazoles” (2010)
